Measurements published in ChEMBL document CHEMBL2177000, “Pharmacokinetic optimization of class-selective histone deacetylase inhibitors and identification of associated candidate predictive biomarkers of hepatocellular carcinoma tumor response” (J Med Chem, 2012).

Assays:
Cytochrome P450 1A2 = target: T1, Cytochrome P450 1A2 (Homo sapiens, UniProt P05177); assay: Inhibition of CYP1A2 in human liver microsomes in presence of NADPH by LC-MS/MS method; type: ADME, Microsome
T1 sequence (P05177 whole entry): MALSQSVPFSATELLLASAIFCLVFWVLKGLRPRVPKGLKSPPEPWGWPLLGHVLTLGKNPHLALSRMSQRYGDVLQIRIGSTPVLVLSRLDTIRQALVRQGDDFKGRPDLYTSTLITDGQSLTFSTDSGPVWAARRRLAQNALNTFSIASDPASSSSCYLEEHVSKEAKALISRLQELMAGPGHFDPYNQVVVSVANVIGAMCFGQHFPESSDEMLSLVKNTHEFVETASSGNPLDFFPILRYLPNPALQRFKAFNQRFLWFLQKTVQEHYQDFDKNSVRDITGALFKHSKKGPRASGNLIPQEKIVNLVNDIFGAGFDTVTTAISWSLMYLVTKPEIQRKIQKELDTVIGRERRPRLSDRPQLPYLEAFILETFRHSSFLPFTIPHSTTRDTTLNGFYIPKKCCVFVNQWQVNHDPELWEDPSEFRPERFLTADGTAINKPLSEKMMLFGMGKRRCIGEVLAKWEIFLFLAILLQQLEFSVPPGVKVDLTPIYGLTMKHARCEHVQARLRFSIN

Cytochrome P450 2C19 = Cytochrome P450 2C19 (Homo sapiens, UniProt P33261); assay: Inhibition of CYP2C19 in human liver microsomes in presence of NADPH by LC-MS/MS method; type: ADME, Microsome
Cytochrome P450 2C9 = Cytochrome P450 2C9 (Homo sapiens, UniProt P11712); assay: Inhibition of CYP2C9 in human liver microsomes in presence of NADPH by LC-MS/MS method; type: ADME, Microsome
Cytochrome P450 3A4 = Cytochrome P450 3A4 (Homo sapiens, UniProt P08684); assay: Inhibition of CYP3A4 in human liver microsomes in presence of NADPH by LC-MS/MS method; type: ADME, Microsome
Cytochrome P450 2D6 = Cytochrome P450 2D6 (Homo sapiens, UniProt P10635); assay: Inhibition of CYP2D6 in human liver microsomes in presence of NADPH by LC-MS/MS method; type: ADME, Microsome
[1] = Oral bioavailability in BALB/C mouse at 10 mg/kg by LC-MS/MS method; type: ADME, organism-based; conditions: BALB/C, in vivo
How it was run: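 Bioavailability from single-dose iv (2 mg/kg, 5% DMSO/40% PEG400/55% saline) and oral gavage (10 mg/kg, 0.445% microcrystalline cellulose microsuspension) studies in BALB/C nude mice (N = 16 per arm); plasma at eight (po) or nine (iv) time points, LC-MS/MS, noncompartmental analysis.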

[2] = Volume of distribution at steady state in BALB/C mouse at 10 mg/kg, po or 2 mg/kg, iv by LC-MS/MS method; type: ADME, organism-based; parameters: unit not given here; conditions: in vivo, read-out: Vdss
How it was run: (§1)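 Single-dose PK: iv bolus 2 mg/kg in 5% DMSO/40% PEG400/55% saline and/or oral gavage 10 mg/kg as 0.445% microcrystalline cellulose microsuspension; BALB/C nude mice (15−20 g, N = 16 per arm) or male Sprague−Dawley rats (250 ± 20 g, N = 3). Blood at eight (po) or nine (iv) time points into sodium heparin, plasma by LC-MS/MS, noncompartmental analysis.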

[3] = Clearance in BALB/C mouse at 10 mg/kg, po or 2 mg/kg, iv by LC-MS/MS method; type: ADME, organism-based; conditions: in vivo
How it was run: (§2)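 Female-unspecified BALB/C nude mice (15−20 g, N = 16 per arm); iv bolus 2 mg/kg in 5% DMSO/40% PEG400/55% saline and/or oral gavage 10 mg/kg as 0.445% microcrystalline cellulose microsuspension. Blood sampled at nine (iv) or eight (po) time points into sodium heparin tubes; plasma by LC-MS/MS; noncompartmental analysis.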

[4] = AUC in BALB/C mouse at 10 mg/kg, po or 2 mg/kg, iv by LC-MS/MS method; type: ADME, organism-based, Plasma; conditions: BALB/C, plasma; how it was run: as §2
[5] = Half life in BALB/C mouse at 10 mg/kg, po or 2 mg/kg, iv by LC-MS/MS method; type: ADME, organism-based; conditions: BALB/C, in vivo; how it was run: as §2
[6] = Cmax in BALB/C mouse at 10 mg/kg, po or 2 mg/kg, iv by LC-MS/MS method; type: ADME, organism-based; conditions: BALB/C, in vivo; how it was run: as §2
[7] = Tmax in BALB/C mouse at 10 mg/kg, po or 2 mg/kg, iv by LC-MS/MS method; type: ADME, organism-based; conditions: BALB/C, in vivo; how it was run: as §1
[8] = Clearance in mouse liver microsomes at 1 uM incubated for 10 mins by LC-MS/MS method; type: ADME, Microsome
How it was run: (§3)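 Liver microsomes (human or mouse, 0.5 mg/mL) in 100 mM potassium phosphate pH 7.4 with 1 μM compound, prewarmed 10 min at 37 °C, started with NADPH (10 mM); stopped at 0, 3, 6, 9, 15, 30 min with ice-cold methanol containing tolbutamide internal standard; LC-MS/MS. Hepatic clearance (mL/min/kg) calculated from intrinsic clearance.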

[9] = Clearance in human liver microsomes at 1 uM incubated for 10 mins by LC-MS/MS method; type: ADME, Microsome; how it was run: as §3
[10] = target: Histone deacetylase (Homo sapiens) (UniProt Q13547+O15379+Q9UBN7+Q92769+Q9UQL6+Q8WUI4+Q9BY41+Q96DB2+P56524+Q9UKV0+Q969S8); assay: Inhibition of Class 1 histone deacetylase in human HeLa cells assessed as induction in p21 protein expression at 3 uM incubated for 16 hrs by luciferase reporter gene assay relative to HDAC inhibitor entinostat; type: cell-based; parameters: scale not given: the % may be the effect or the level left
[11] = target: Voltage-gated inwardly rectifying potassium channel KCNH2 (Homo sapiens, UniProt Q12809); assay: Inhibition of human ERG expressed in CHO cells by patch clamp method; type: cell-based
[12] = Oral bioavailability in BALB/C mouse at 5 mg/kg by LC-MS/MS method; type: ADME, organism-based; conditions: in vivo
How it was run: (§4)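 BALB/C nude mice (15−20 g) given 5 mg/kg po and 1 mg/kg iv; blood collected at eight (po) or nine (iv) time points into sodium heparin tubes, plasma stored at −20 °C, measured by LC-MS/MS and analysed noncompartmentally.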

[13] = Volume of distribution at steady state in BALB/C mouse at 5 mg/kg, po or 1 mg/kg, iv by LC-MS/MS method; type: ADME, organism-based; conditions: in vivo, read-out: Vdss
How it was run: (§5)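 Nude-mouse PK at reduced doses, 1 mg/kg iv bolus (5% DMSO, 40% PEG400, 55% saline) and 5 mg/kg oral gavage (microcrystalline cellulose microsuspension); plasma from serial heparinized blood samples (eight po, nine iv time points) quantified by LC-MS/MS, parameters by noncompartmental methods.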

[14] = Clearance in BALB/C mouse at 5 mg/kg, po or 1 mg/kg, iv by LC-MS/MS method; type: ADME, organism-based; conditions: in vivo; how it was run: as §4
[15] = AUC in BALB/C mouse at 5 mg/kg, po or 1 mg/kg, iv by LC-MS/MS method; type: ADME, organism-based; conditions: plasma; how it was run: as §4
[16] = Half life in BALB/C mouse at 5 mg/kg, po or 1 mg/kg, iv by LC-MS/MS method; type: ADME, organism-based; conditions: in vivo; how it was run: as §4
[17] = Cmax in BALB/C mouse at 5 mg/kg, po or 1 mg/kg, iv by LC-MS/MS method; type: ADME, organism-based; conditions: in vivo; how it was run: as §4
[18] = Tmax in BALB/C mouse at 5 mg/kg, po or 1 mg/kg, iv by LC-MS/MS method; type: ADME, organism-based; conditions: in vivo; how it was run: as §5
HGC-27 = type: functional, Homo sapiens
BGC-823 = type: functional, Homo sapiens
SGC-7901 = type: functional, Homo sapiens
MGC-803 = type: functional, Homo sapiens
SK-HEP1 = type: functional, Homo sapiens
Bel-7402 = type: functional, Homo sapiens
SMMC-7721 = type: functional, Homo sapiens

Sequence of Cytochrome P450 2C19 (P33261 whole entry): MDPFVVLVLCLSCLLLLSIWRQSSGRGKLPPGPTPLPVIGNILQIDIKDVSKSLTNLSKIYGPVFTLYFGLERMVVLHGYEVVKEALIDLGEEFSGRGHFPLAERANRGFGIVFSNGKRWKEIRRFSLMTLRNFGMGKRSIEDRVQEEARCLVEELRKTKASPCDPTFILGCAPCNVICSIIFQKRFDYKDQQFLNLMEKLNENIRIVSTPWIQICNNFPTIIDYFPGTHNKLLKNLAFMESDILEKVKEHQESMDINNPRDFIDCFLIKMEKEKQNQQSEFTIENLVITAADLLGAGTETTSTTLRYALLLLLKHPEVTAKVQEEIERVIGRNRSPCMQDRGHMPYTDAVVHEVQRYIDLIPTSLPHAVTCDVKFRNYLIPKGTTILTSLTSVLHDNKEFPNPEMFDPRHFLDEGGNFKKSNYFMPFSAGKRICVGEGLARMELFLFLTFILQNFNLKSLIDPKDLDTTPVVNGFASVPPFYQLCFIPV
Sequence of Cytochrome P450 2D6 (P10635 whole entry): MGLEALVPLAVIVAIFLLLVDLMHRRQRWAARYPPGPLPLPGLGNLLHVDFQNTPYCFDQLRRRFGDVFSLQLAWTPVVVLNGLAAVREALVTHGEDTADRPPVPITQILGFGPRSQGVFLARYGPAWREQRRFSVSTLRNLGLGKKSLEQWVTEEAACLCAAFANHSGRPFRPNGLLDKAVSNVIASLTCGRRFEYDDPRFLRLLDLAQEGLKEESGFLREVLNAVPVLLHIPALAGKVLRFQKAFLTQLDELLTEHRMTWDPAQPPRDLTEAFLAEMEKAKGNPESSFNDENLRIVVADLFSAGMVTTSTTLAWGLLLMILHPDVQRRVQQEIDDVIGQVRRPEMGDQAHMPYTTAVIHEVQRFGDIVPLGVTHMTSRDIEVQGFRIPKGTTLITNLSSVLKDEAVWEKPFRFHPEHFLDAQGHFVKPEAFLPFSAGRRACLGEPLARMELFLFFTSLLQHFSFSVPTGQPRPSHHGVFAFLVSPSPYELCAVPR
Sequence of Cytochrome P450 3A4 (P08684 whole entry): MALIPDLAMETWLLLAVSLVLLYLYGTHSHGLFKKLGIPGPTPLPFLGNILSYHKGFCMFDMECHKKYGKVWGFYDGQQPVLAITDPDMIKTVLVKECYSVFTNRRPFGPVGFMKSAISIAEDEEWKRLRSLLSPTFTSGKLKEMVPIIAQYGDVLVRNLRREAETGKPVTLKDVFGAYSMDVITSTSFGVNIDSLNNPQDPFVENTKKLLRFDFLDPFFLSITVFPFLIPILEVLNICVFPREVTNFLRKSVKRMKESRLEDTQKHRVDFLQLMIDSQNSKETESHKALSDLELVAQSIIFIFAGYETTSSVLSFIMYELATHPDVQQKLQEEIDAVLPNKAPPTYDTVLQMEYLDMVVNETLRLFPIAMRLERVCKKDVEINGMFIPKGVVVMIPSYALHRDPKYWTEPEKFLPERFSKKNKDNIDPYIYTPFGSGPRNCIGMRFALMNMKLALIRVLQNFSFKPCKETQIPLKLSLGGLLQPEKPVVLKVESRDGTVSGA
Sequence of Cytochrome P450 2C9 (P11712 whole entry): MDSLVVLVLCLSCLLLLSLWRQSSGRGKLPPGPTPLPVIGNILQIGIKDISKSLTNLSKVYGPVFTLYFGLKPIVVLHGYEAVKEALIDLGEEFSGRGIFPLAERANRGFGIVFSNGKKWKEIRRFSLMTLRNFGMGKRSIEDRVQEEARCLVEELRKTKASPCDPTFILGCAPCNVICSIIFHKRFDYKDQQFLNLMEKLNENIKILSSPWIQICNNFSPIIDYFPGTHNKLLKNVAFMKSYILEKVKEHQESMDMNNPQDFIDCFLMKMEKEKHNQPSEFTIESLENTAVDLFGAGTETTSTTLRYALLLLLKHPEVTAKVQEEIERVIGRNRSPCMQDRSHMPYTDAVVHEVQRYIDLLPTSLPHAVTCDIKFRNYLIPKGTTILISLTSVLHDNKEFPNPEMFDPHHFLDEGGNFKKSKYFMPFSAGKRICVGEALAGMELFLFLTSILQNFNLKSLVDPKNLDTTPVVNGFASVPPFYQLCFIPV
Sequence of Voltage-gated inwardly rectifying potassium channel KCNH2 (Q12809 whole entry): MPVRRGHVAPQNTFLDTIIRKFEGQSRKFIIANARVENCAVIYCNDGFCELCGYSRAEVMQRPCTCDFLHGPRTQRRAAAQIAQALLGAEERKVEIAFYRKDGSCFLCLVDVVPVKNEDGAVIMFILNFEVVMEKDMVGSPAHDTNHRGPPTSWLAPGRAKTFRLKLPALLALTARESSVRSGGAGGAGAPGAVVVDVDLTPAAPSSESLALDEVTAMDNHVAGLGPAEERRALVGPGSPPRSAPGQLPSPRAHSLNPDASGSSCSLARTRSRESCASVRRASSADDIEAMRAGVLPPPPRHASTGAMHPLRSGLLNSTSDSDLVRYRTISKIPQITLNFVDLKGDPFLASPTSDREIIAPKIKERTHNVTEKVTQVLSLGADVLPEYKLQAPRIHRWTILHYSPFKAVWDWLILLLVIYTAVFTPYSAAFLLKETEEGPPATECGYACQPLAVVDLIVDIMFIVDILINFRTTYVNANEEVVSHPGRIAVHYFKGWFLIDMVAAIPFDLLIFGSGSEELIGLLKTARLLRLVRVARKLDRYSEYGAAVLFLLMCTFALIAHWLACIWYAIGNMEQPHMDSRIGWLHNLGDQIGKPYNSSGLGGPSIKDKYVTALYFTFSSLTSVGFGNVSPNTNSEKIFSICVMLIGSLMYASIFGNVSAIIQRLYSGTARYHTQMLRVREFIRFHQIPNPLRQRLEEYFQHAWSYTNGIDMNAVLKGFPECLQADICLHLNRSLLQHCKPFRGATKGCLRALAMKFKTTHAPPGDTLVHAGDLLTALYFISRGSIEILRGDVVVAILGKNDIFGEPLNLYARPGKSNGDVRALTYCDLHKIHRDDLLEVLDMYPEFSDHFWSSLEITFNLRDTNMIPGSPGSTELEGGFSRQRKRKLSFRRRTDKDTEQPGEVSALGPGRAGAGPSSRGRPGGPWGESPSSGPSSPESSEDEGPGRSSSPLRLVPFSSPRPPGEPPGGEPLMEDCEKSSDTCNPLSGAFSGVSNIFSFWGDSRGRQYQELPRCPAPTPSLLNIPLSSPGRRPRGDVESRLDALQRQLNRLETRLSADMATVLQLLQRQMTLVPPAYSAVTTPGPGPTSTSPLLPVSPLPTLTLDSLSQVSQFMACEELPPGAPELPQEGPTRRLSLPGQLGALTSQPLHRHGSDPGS

bioavailability [1]	Vd [2]	clearance [3]	AUC [4]	half-life [5]	Cmax [6]	Tmax [7]	CLhep predicted at 1 µM [8]	CLhep predicted at 1 µM [9]	Activity [10]	SMILES	further results
58%	4.1	20 mL/min/kg	7100 ng·h/mL	15 h	957 ng/mL	0.25 h	24 mL/min/kg	11 mL/min/kg	100%	Nc1ccccc1NC(=O)/C=C/c1ccc([C@H]2CN(CCO)C[C@@H]2C(=O)Nc2ccc(Cl)cc2)cc1 (racemic)	IC50 (Cytochrome P450 1A2): 26 µM; IC50 (Cytochrome P450 2C19): 10 µM; IC50 (Cytochrome P450 2C9): 3 µM; IC50 (Cytochrome P450 3A4): 2 µM; IC50 (Cytochrome P450 2D6): 2 µM; IC50 [11]: 15 µM
100%	3.7	33 mL/min/kg	5650 ng·h/mL	6.5 h	1100 ng/mL	1 h	34 mL/min/kg	14 mL/min/kg	230%	CC(C)(O)CN1C[C@H](C(=O)Nc2ccc(Cl)cc2)[C@@H](c2ccc(/C=C/C(=O)Nc3ccccc3N)cc2)C1 (racemic)	IC50 (Cytochrome P450 1A2): 7 µM; IC50 (Cytochrome P450 2C19): 7 µM; IC50 (Cytochrome P450 2C9): 4 µM; IC50 (Cytochrome P450 3A4): 3 µM; IC50 (Cytochrome P450 2D6): 0.7 µM
59%	31	60 mL/min/kg	813 ng·h/mL	6.8 h	113 ng/mL	2 h	20 mL/min/kg	8 mL/min/kg	160%	CC(C)(C)N1C[C@H](C(=O)Nc2ccc(Cl)cc2)[C@@H](c2ccc(/C=C/C(=O)Nc3ccccc3N)cc2)C1 (racemic)	
12%	6.6	27 mL/min/kg	743 ng·h/mL	1.1 h	337 ng/mL	2 h	40 mL/min/kg	12 mL/min/kg	260%	CC(C)(CO)N1C[C@H](C(=O)Nc2ccc(Cl)cc2)[C@@H](c2ccc(/C=C/C(=O)Nc3ccccc3N)cc2)C1 (racemic)	
							34 mL/min/kg	5 mL/min/kg	250%	CN1C[C@H](C(=O)Nc2ccc(F)cc2)[C@@H](c2ccc(/C=C/C(=O)Nc3ccccc3N)cc2)C1 (racemic)	bioavailability [12]: 95%; Vd [13]: 16 L; clearance [14]: 127 mL/min/kg; AUC [15]: 624 ng·h/mL; half-life [16]: 5 h; Cmax [17]: 170 ng/mL; Tmax [18]: 2 h
29%	7.2	53 mL/min/kg	911 ng·h/mL	4 h	262 ng/mL	1 h	46 mL/min/kg		180%	CN1C[C@H](C(=O)Nc2ccc(F)c(F)c2)[C@@H](c2ccc(/C=C/C(=O)Nc3ccccc3N)cc2)C1 (racemic)	
										Nc1ccccc1NC(=O)c1ccc(CNC(=O)OCc2cccnc2)cc1 [ENTINOSTAT]	GI90 (HGC-27): >30 µM; GI90 (BGC-823): 7.1 µM; GI90 (SGC-7901): 2.5 µM; GI90 (MGC-803): 8.9 µM; GI90 (SK-HEP1): 13 µM; GI90 (Bel-7402): 8 µM; GI90 (SMMC-7721): 11 µM
